The text below walks through data of ChEMBL document CHEMBL3352761, “Synthesis, antitumor activity, and mechanism of action of benzo[b]chromeno[6,5-g][1,8]naphthyridin-7-one analogs of acronycine” (J Med Chem, 2014).

Assay [1] deals with L1210. Nature of the assay: Cytotoxicity against mouse L1210 cells after 48 hrs by MTT assay. The following applies: L1210, 48 h. The class given is functional, cell-based. Background: Tetrazolium assays rely on reduction of a dye to a coloured formazan, in cell work by metabolically active cells.
Assay [2] in a line: Cytotoxicity against human KB-3-1 cells after 96 hrs by MTT assay. The settings on record: KB 3-1, 96 h. Format: functional, cell-based.
The subject of assay [3] is L1210. The assay can be described thus: Induction of cell cycle arrest in mouse L1210 cells assessed as accumulation at S phase at 5 uM incubated for 21 hrs by propidium iodide staining based flow cytometry (reference value: 32%). The class given is functional. (A flow cytometer gives signals particle by particle.)
Assay [4] in a line: Induction of 117-bp DNA (unknown origin) alkylation assessed as incubation time required to obtain maximum of covalent drug/DNA complex incubated for 5 mins to 24 hrs by gel shift assay.
Assay [5] is described as follows: Induction of 117-bp DNA (unknown origin) alkylation incubated for 5 mins to 24 hrs by gel shift assay. In short, it runs like this: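 117-bp pBS plasmid fragment (EcoRI/PvuII cut), 32P-labelled at EcoRI end, gel-purified. Incubated with drug (rising concentrations up to 50 μM, or fixed 50 μM for kinetics) in 1 mM Na cacodylate pH 7.0, dark, room temperature. Covalent complex seen as shifted band on native 6% PAGE in TBE, phosphorimaging; T1/2 taken as time to half-maximal shift.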
For orientation: A gel shift assay detects complexes by their altered migration in electrophoresis.

A short description of assay [6]: Induction of 117-bp DNA (unknown origin) alkylation assessed as incubation time required to obtain half of maximum of covalent drug/DNA complex incubated for 5 mins to 24 hrs by gel shift assay. In short, it runs like this: (§1)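 117-bp pBS EcoRI/PvuII fragment, 32P-end-labelled at EcoRI site, gel-purified; incubated with 50 μM drug in 1 mM Na cacodylate pH 7.0, dark, room temperature, 5 min to 24 h; 6% native polyacrylamide gel in TBE pH 8.3, ~5 h at 300 V; phosphorimaging of shifted band; T1/2 = time to half-maximal gel shift from quantification plots; nd if no maximum reached.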

Assay [7] is described as follows: Induction of 117-bp DNA (unknown origin) alkylation at 50 uM incubated for 24 hrs by gel shift assay. In short, it runs like this: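 Labelled 117-bp DNA fragment incubated with drug at increasing concentrations up to 50 μM in 1 mM Na cacodylate pH 7.0, dark, room temperature, 2 or 24 h; native polyacrylamide electrophoresis; bound/free ratio quantified relative to a 50 μM reference alkylator control; scored strong, weak (no plateau by 24 h) or none.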

For another assay, the system named is MC-38. The assay can be described thus: Antitumor activity against mouse C38 cells xenografted in mouse assessed as inhibition of tumor growth at 4 mg/kg, iv administered on day 12 and 24. Format: functional.
Assay [8] is described as follows: Induction of 117-bp DNA (unknown origin) alkylation assessed as incubation time required to obtain half of maximum of covalent drug/DNA complex at 50 uM incubated for 5 mins to 24 hrs by gel shift assay. In short, it runs like this:
as §1

The test system of assay [9] is L1210. Nature of the assay: Induction of cell cycle arrest in mouse L1210 cells assessed as accumulation at S phase at 2.5 uM incubated for 21 hrs by propidium iodide staining based flow cytometry (reference value: 32%). Format: functional.
Assay [10] relates to L1210. Nature of the assay: Induction of cell cycle arrest in mouse L1210 cells assessed as accumulation at S phase at 10 uM incubated for 21 hrs by propidium iodide staining based flow cytometry (reference value: 32%). The class given is functional.

Calls of active or inactive are those of the source. The calls are words filed in the database; no cut-off is given here.

One may read the IC50 as the concentration needed to halve the response being measured. Read a low IC50 as greater potency in that assay. Regarding `COc1c2c(cc3c1c(=O)c1cc4ccccc4nc1n3C)OC(C)(C)C=C2`, the values for the IC50 (in the assay on L1210 [1]; in assay [2]) were 24000 nM and 14000 nM, respectively. In the assay with L1210 [3], the result was inactive.
On to `COc1cc2c(c3c1c(=O)c1cc4ccccc4cc1n3C)[C@@H](OC(C)=O)[C@@H](OC(C)=O)C(C)(C)O2` (racemic), for which the Tmax in [4] is 2 h. Further, in assay [5], the result was Active. Also, the IC50 in assay [2] was 100 nM. The Activity in the assay with L1210 [3] came to 73%. For the same compound, the T1/2 in [6] amounted to 0.5 h.
The compound `COc1cc2c(c3c1c(=O)c1cc4ccccc4nc1n3C)[C@@H](O)[C@@H](O)C(C)(C)O2` (racemic) returned a half-maximal inhibitory concentration (IC50) in the assay with L1210 [1] of 5100 nM.
Turning to `COc1c2c(cc3c1c(=O)c1cc4ccccc4nc1n3C)OC(C)(C)[C@@H](O)[C@H]2O` (racemic), the IC50 in the assay with L1210 [1] stood at 12500 nM; in assay [2] it was 7000 nM.
For the compound `COc1cc2c(c3c1c(=O)c1cc4ccccc4nc1n3C)C(OC(C)=O)C(OC(C)=O)C(C)(C)O2` (racemic), the IC50 in the assay with L1210 [1] worked out at 200 nM; in assay [2], 37 nM. In addition, the outcome in assay [7] and in assay [5] was Active. Moreover, the Activity in the assay on L1210 [3] was 68%. For the same compound, the inhibition in vivo at 4 mg/kg with MC-38 (C38, 288 h, read-out: TGI) came out at 95%.
As to `COc1cc2c(c3c1c(=O)c1cc4ccccc4nc1n3C)[C@@H](OC(C)=O)[C@@H](OC(=O)/C=C/c1ccccc1)C(C)(C)O2` (racemic), the figures for the IC50 (in the assay with L1210 [1]; in assay [2]) were 2100 nM and 320 nM, respectively. Also, the result in assay [5] was Active. Further, the Activity in the assay with L1210 [3] worked out at 73%.
In the case of `COc1cc2c(c3c1c(=O)c1cc4ccccc4nc1n3C)[C@@H](OC(=O)/C=C/c1ccccc1)[C@@H](OC(=O)/C=C/c1ccccc1)C(C)(C)O2` (racemic), the values for the half-maximal inhibitory concentration (IC50) (with L1210 [1]; in [2]) were 5000 nM and 540 nM, respectively.
Consider `COc1cc2c(c3c1c(=O)c1cc4ccccc4cc1n3C)C(OC(C)=O)C(OC(C)=O)C(C)(C)O2` (single isomer, unassigned; (-)), for which the T1/2 in assay [6] was 0.333 h.
Regarding `COc1cc2c(c3c1c(=O)c1cc4ccccc4nc1n3C)[C@H](OC(C)=O)[C@H](OC(C)=O)C(C)(C)O2`, the concentration for half-maximal inhibition (IC50) with L1210 [1] is 210 nM; in assay [2], 35 nM. For the same compound, the Tmax in assay [4] is 3 h. Besides, the result in assay [5] was Active. Further, the T1/2 in [6] turned out to be 1.5 h. Besides, in the assay on MC-38, the TGI result is “Active”.
With `COc1ccc(/C=C/C(=O)O[C@@H]2[C@H](O)c3c(cc(OC)c4c(=O)c5cc6ccccc6nc5n(C)c34)OC2(C)C)cc1` (racemic), the IC50 was found to be 290 nM in the assay with L1210 [1] and 23 nM in assay [2]. In addition, the result in [5] was Active. Also, the Activity with L1210 [3] turned out to be 76%.
Regarding `COc1ccc(/C=C/C(=O)O[C@@H]2[C@H](OC(C)=O)c3c(cc(OC)c4c(=O)c5cc6ccccc6nc5n(C)c34)OC2(C)C)cc1` (racemic), the IC50 stood at 2900 nM with L1210 [1] and 470 nM in assay [2]. In [5], the result was inactive. In the assay on L1210 [3], the Activity came to 70%.
On to `COc1cc2c(c3c1c(=O)c1cc4ccccc4nc1n3C)C=CC(C)(C)O2`, for which the IC50 with L1210 [1] worked out at 11000 nM; in [2], 3700 nM. In addition, the result in the assay with L1210 [3] was inactive.
For `COc1cc2c(c3c1c(=O)c1cc4ccccc4nc1n3C)[C@@H](O)[C@@H](OC(=O)/C=C/c1ccc(C(F)(F)F)cc1)C(C)(C)O2` (racemic), the IC50 in the assay with L1210 [1] was 90 nM; in [2], 13 nM. In addition, the T1/2 in assay [8] and in [6] was 2 h in each case. Moreover, the Tmax in assay [4] turned out to be 8 h. Moreover, the result in [5] was Active. In addition, the Activity with L1210 [3] is reported as 69%.
Turning to `COc1cc2c(c3c1c(=O)c1cc4ccccc4nc1n3C)[C@@H](OC(C)=O)[C@@H](OC(=O)/C=C/c1ccc(C(F)(F)F)cc1)C(C)(C)O2` (racemic), the IC50 with L1210 [1] turned out to be 3800 nM; in assay [2], 390 nM. Moreover, in [5], the outcome was Active. Moreover, the Activity in the assay with L1210 [9] amounted to 73%.
With `COc1c2c(cc3c1c(=O)c1cc4ccccc4nc1n3C)OC(C)(C)[C@H]1OC(=O)O[C@@H]21` (racemic), the IC50 with L1210 [1] was 20000 nM; in assay [2], 12000 nM. The result in assay [5] was Active. In addition, the Activity in the assay on L1210 [3] was determined as 68%.
For the compound `COc1cc2c(c3c1c(=O)c1ccccc1n3C)C=CC(C)(C)O2` [ACRONINE], 3700 nM corresponded to half-maximal inhibition in assay [2] (IC50).
On to `COc1cc2c(c3c1c(=O)c1cc4ccccc4nc1n3C)[C@@H](O)[C@@H](OC(=O)/C=C/c1ccccc1)C(C)(C)O2` (racemic), for which the IC50 came to 110 nM in the assay on L1210 [1] and 30 nM in [2]. For the same compound, the Activity in the assay on L1210 [10] amounted to 66%. Also, the Tmax in assay [4] was found to be 3 h. In [5], the result was Active. Also, in assay [6], the T1/2 was determined as 0.75 h.
`COc1cc2c(c3c1c(=O)c1cc4ccccc4nc1n3C)[C@@H](OC(=O)/C=C/c1ccc(C(F)(F)F)cc1)[C@@H](OC(=O)/C=C/c1ccc(C(F)(F)F)cc1)C(C)(C)O2` (racemic): the IC50 with L1210 [1] came out at 9100 nM; in assay [2], 420 nM. The Activity with L1210 [10] came out at 60%. Besides, the outcome in assay [5] was Active.
Consider `COc1cc2c(c3c1c(=O)c1cc4ccccc4nc1n3C)[C@@H](OC(C)=O)[C@@H](OC(C)=O)C(C)(C)O2`, for which the IC50 worked out at 190 nM with L1210 [1] and 110 nM in [2]. Besides, the Tmax in assay [4] worked out at 3 h. The outcome in assay [5] was Active. Further, the T1/2 in assay [6] is 1 h. Also, the TGI result with MC-38 was “inactive”.
As for `COc1cc2c(c3c1c(=O)c1cc4ccccc4cc1n3C)C(OC(C)=O)C(OC(C)=O)C(C)(C)O2` (single isomer, unassigned; (+)), in assay [6], the T1/2 turned out to be 0.333 h.
Turning to `COc1cc2c(c3c1c(=O)c1cc4ccccc4nc1n3C)[C@H]1OC(=O)O[C@H]1C(C)(C)O2` (racemic), the figures for the IC50 (in the assay on L1210 [1]; in assay [2]) were 120 nM and 41 nM, respectively. Further, the outcome in [5] was Active. In the assay on L1210 [3], the Activity was 76%.
`COc1c2c(cc3c1c(=O)c1cc4ccccc4nc1n3C)OC(C)(C)[C@@H](OC(C)=O)[C@H]2OC(C)=O` (racemic): the IC50 in the assay on L1210 [1] came to 10300 nM; in assay [2], 8800 nM. The result in assay [5] was inactive.
Turning to `COc1ccc(/C=C/C(=O)O[C@@H]2c3c(cc(OC)c4c(=O)c5cc6ccccc6nc5n(C)c34)OC(C)(C)[C@@H]2OC(=O)/C=C/c2ccc(OC)cc2)cc1` (racemic), the IC50 in the assay on L1210 [1] amounted to 9600 nM; in [2], 370 nM. For the same compound, the outcome in assay [5] was Active. For the same compound, in the assay with L1210 [3], the Activity is reported as 70%.
